Results: PMC6500982 (Cancer Science, 2019)

Assay: Safety and tolerability
Type: in vivo, human
Summary of the method: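 Patients (enrolled January 2015–February 2016) received oral test compound in four cohorts: 160, 320 or 480 mg QD, or 300 mg BID. Dosing continued until progression, unacceptable AEs or consent withdrawal. AEs were graded by CTCAE v4.0, alongside laboratory tests, vital signs and ECGs. The safety population was all patients receiving ≥1 dose.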

Question: What does the source list for CC#CC(=O)N1CC[C@@H](n2c(=O)n(-c3ccc(Oc4ccccc4)cc3)c3c(N)ncnc32)C1 [tirabrutinib]?
Answer: All AEs, Any grade (160 mg QD N = 3): 3 (100.0) n (%); All AEs, Grade ≥3 (160 mg QD N = 3): 1 (33.3) n (%); Anemia, Any grade (160 mg QD N = 3): 0 n (%); Anemia, Grade ≥3 (160 mg QD N = 3): 0 n (%); Arthralgia, Any grade (160 mg QD N = 3): 1 (33.3) n (%); Arthralgia, Grade ≥3 (160 mg QD N = 3): 0 n (%); Aspartate aminotransferase increased, Any grade (160 mg QD N = 3): 0 n (%); Aspartate aminotransferase increased, Grade ≥3 (160 mg QD N = 3): 0 n (%); Constipation, Any grade (160 mg QD N = 3): 0 n (%); Constipation, Grade ≥3 (160 mg QD N = 3): 0 n (%); Cystitis, Any grade (160 mg QD N = 3): 0 n (%); Cystitis, Grade ≥3 (160 mg QD N = 3): 0 n (%); Diarrhea, Any grade (160 mg QD N = 3): 0 n (%); Diarrhea, Grade ≥3 (160 mg QD N = 3): 0 n (%); Dysgeusia, Any grade (160 mg QD N = 3): 0 n (%); Dysgeusia, Grade ≥3 (160 mg QD N = 3): 0 n (%); Gamma‐glutamyltransferase increased, Any grade (160 mg QD N = 3): 0 n (%); Gamma‐glutamyltransferase increased, Grade ≥3 (160 mg QD N = 3): 0 n (%); Headache, Any grade (160 mg QD N = 3): 1 (33.3) n (%); Headache, Grade ≥3 (160 mg QD N = 3): 0 n (%); Hypokalemia, Any grade (160 mg QD N = 3): 0 n (%); Hypokalemia, Grade ≥3 (160 mg QD N = 3): 0 n (%); Hypophosphatemia, Any grade (160 mg QD N = 3): 0 n (%); Hypophosphatemia, Grade ≥3 (160 mg QD N = 3): 0 n (%); Insomnia, Any grade (160 mg QD N = 3): 0 n (%); Insomnia, Grade ≥3 (160 mg QD N = 3): 0 n (%); Leukopenia, Any grade (160 mg QD N = 3): 0 n (%); Leukopenia, Grade ≥3 (160 mg QD N = 3): 0 n (%); Lymphopenia, Any grade (160 mg QD N = 3): 0 n (%); Lymphopenia, Grade ≥3 (160 mg QD N = 3): 0 n (%); Malaise, Any grade (160 mg QD N = 3): 2 (66.7) n (%); Malaise, Grade ≥3 (160 mg QD N = 3): 0 n (%); Myalgia, Any grade (160 mg QD N = 3): 2 (66.7) n (%); Myalgia, Grade ≥3 (160 mg QD N = 3): 0 n (%); Nasopharyngitis, Any grade (160 mg QD N = 3): 1 (33.3) n (%); Nasopharyngitis, Grade ≥3 (160 mg QD N = 3): 0 n (%); Nausea, Any grade (160 mg QD N = 3): 0 n (%); Nausea, Grade ≥3 (160 mg QD N = 3): 0 n (%); Neutropenia, Any grade (160 mg QD N = 3): 1 (33.3) n (%); Neutropenia, Grade ≥3 (160 mg QD N = 3): 1 (33.3) n (%); Pharyngitis, Any grade (160 mg QD N = 3): 1 (33.3) n (%); Pharyngitis, Grade ≥3 (160 mg QD N = 3): 0 n (%); Pyrexia, Any grade (160 mg QD N = 3): 0 n (%); Pyrexia, Grade ≥3 (160 mg QD N = 3): 0 n (%); Rash, Any grade (160 mg QD N = 3): 1 (33.3) n (%); Rash, Grade ≥3 (160 mg QD N = 3): 0 n (%); Thrombocytopenia, Any grade (160 mg QD N = 3): 0 n (%); Thrombocytopenia, Grade ≥3 (160 mg QD N = 3): 0 n (%); Upper respiratory tract inflammation, Any grade (160 mg QD N = 3): 1 (33.3) n (%); Upper respiratory tract inflammation, Grade ≥3 (160 mg QD N = 3): 0 n (%); Vomiting, Any grade (160 mg QD N = 3): 0 n (%); Vomiting, Grade ≥3 (160 mg QD N = 3): 0 n (%); All AEs, Any grade (300 mg BID N = 7): 7 (100.0) n (%); All AEs, Grade ≥3 (300 mg BID N = 7): 3 (42.9) n (%); Anemia, Any grade (300 mg BID N = 7): 1 (14.3) n (%); Anemia, Grade ≥3 (300 mg BID N = 7): 1 (14.3) n (%); Arthralgia, Any grade (300 mg BID N = 7): 1 (14.3) n (%); Arthralgia, Grade ≥3 (300 mg BID N = 7): 0 n (%); Aspartate aminotransferase increased, Any grade (300 mg BID N = 7): 1 (14.3) n (%); Aspartate aminotransferase increased, Grade ≥3 (300 mg BID N = 7): 0 n (%); Constipation, Any grade (300 mg BID N = 7): 1 (14.3) n (%); Constipation, Grade ≥3 (300 mg BID N = 7): 0 n (%); Cystitis, Any grade (300 mg BID N = 7): 1 (14.3) n (%); Cystitis, Grade ≥3 (300 mg BID N = 7): 0 n (%); Diarrhea, Any grade (300 mg BID N = 7): 2 (28.6) n (%); Diarrhea, Grade ≥3 (300 mg BID N = 7): 0 n (%); Dysgeusia, Any grade (300 mg BID N = 7): 1 (14.3) n (%); Dysgeusia, Grade ≥3 (300 mg BID N = 7): 0 n (%); Gamma‐glutamyltransferase increased, Any grade (300 mg BID N = 7): 1 (14.3) n (%); Gamma‐glutamyltransferase increased, Grade ≥3 (300 mg BID N = 7): 0 n (%); Headache, Any grade (300 mg BID N = 7): 1 (14.3) n (%); Headache, Grade ≥3 (300 mg BID N = 7): 0 n (%); Hypokalemia, Any grade (300 mg BID N = 7): 0 n (%); Hypokalemia, Grade ≥3 (300 mg BID N = 7): 0 n (%); Hypophosphatemia, Any grade (300 mg BID N = 7): 0 n (%); Hypophosphatemia, Grade ≥3 (300 mg BID N = 7): 0 n (%); Insomnia, Any grade (300 mg BID N = 7): 3 (42.9) n (%); Insomnia, Grade ≥3 (300 mg BID N = 7): 0 n (%); Leukopenia, Any grade (300 mg BID N = 7): 0 n (%); Leukopenia, Grade ≥3 (300 mg BID N = 7): 0 n (%); Lymphopenia, Any grade (300 mg BID N = 7): 0 n (%); Lymphopenia, Grade ≥3 (300 mg BID N = 7): 0 n (%); Malaise, Any grade (300 mg BID N = 7): 0 n (%); Malaise, Grade ≥3 (300 mg BID N = 7): 0 n (%); Myalgia, Any grade (300 mg BID N = 7): 0 n (%); Myalgia, Grade ≥3 (300 mg BID N = 7): 0 n (%); Nasopharyngitis, Any grade (300 mg BID N = 7): 1 (14.3) n (%); Nasopharyngitis, Grade ≥3 (300 mg BID N = 7): 0 n (%); Nausea, Any grade (300 mg BID N = 7): 2 (28.6) n (%); Nausea, Grade ≥3 (300 mg BID N = 7): 0 n (%); Neutropenia, Any grade (300 mg BID N = 7): 0 n (%); Neutropenia, Grade ≥3 (300 mg BID N = 7): 0 n (%); Pharyngitis, Any grade (300 mg BID N = 7): 1 (14.3) n (%); Pharyngitis, Grade ≥3 (300 mg BID N = 7): 0 n (%); Pyrexia, Any grade (300 mg BID N = 7): 2 (28.6) n (%); Pyrexia, Grade ≥3 (300 mg BID N = 7): 0 n (%); Rash, Any grade (300 mg BID N = 7): 1 (14.3) n (%); Rash, Grade ≥3 (300 mg BID N = 7): 0 n (%); Thrombocytopenia, Any grade (300 mg BID N = 7): 0 n (%); Thrombocytopenia, Grade ≥3 (300 mg BID N = 7): 0 n (%); Upper respiratory tract inflammation, Any grade (300 mg BID N = 7): 0 n (%); Upper respiratory tract inflammation, Grade ≥3 (300 mg BID N = 7): 0 n (%); Vomiting, Any grade (300 mg BID N = 7): 2 (28.6) n (%); Vomiting, Grade ≥3 (300 mg BID N = 7): 0 n (%); All AEs, Any grade (320 mg QD N = 3): 3 (100.0) n (%); All AEs, Grade ≥3 (320 mg QD N = 3): 2 (66.7) n (%); Anemia, Any grade (320 mg QD N = 3): 0 n (%); Anemia, Grade ≥3 (320 mg QD N = 3): 0 n (%); Arthralgia, Any grade (320 mg QD N = 3): 1 (33.3) n (%); Arthralgia, Grade ≥3 (320 mg QD N = 3): 0 n (%); Aspartate aminotransferase increased, Any grade (320 mg QD N = 3): 0 n (%); Aspartate aminotransferase increased, Grade ≥3 (320 mg QD N = 3): 0 n (%); Constipation, Any grade (320 mg QD N = 3): 1 (33.3) n (%); Constipation, Grade ≥3 (320 mg QD N = 3): 0 n (%); Cystitis, Any grade (320 mg QD N = 3): 1 (33.3) n (%); Cystitis, Grade ≥3 (320 mg QD N = 3): 0 n (%); Diarrhea, Any grade (320 mg QD N = 3): 1 (33.3) n (%); Diarrhea, Grade ≥3 (320 mg QD N = 3): 0 n (%); Dysgeusia, Any grade (320 mg QD N = 3): 0 n (%); Dysgeusia, Grade ≥3 (320 mg QD N = 3): 0 n (%); Gamma‐glutamyltransferase increased, Any grade (320 mg QD N = 3): 1 (33.3) n (%); Gamma‐glutamyltransferase increased, Grade ≥3 (320 mg QD N = 3): 0 n (%); Headache, Any grade (320 mg QD N = 3): 0 n (%); Headache, Grade ≥3 (320 mg QD N = 3): 0 n (%); Hypokalemia, Any grade (320 mg QD N = 3): 0 n (%); Hypokalemia, Grade ≥3 (320 mg QD N = 3): 0 n (%); Hypophosphatemia, Any grade (320 mg QD N = 3): 0 n (%); Hypophosphatemia, Grade ≥3 (320 mg QD N = 3): 0 n (%); Insomnia, Any grade (320 mg QD N = 3): 0 n (%); Insomnia, Grade ≥3 (320 mg QD N = 3): 0 n (%); Leukopenia, Any grade (320 mg QD N = 3): 2 (66.7) n (%); Leukopenia, Grade ≥3 (320 mg QD N = 3): 2 (66.7) n (%); Lymphopenia, Any grade (320 mg QD N = 3): 1 (33.3) n (%); Lymphopenia, Grade ≥3 (320 mg QD N = 3): 1 (33.3) n (%); Malaise, Any grade (320 mg QD N = 3): 0 n (%); Malaise, Grade ≥3 (320 mg QD N = 3): 0 n (%)
